Assay results: ChEMBL document CHEMBL4138310 (J Med Chem, 2018)

Experiments:
[1] = test system: Human immunodeficiency virus 1; test: Antiviral activity against wild-type HIV1 pNL4-3 infected in CMVdeltaR8.91 transfected 293T cells after 48 hrs by lentiviral vector-based luciferase reporter gene assay; type: functional, organism-based; settings: Human immunodeficiency virus 1, pNL4-3, HEK-293T
Method in brief: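 pNL4-3-based luciferase reporter lentiviral vector made by transfecting 293T cells with pCMV-ΔR8.91 (wild-type or V32I/L33F/I54M/V82I or V32I/L33F/I54M/I84V protease) plus luciferase transfer and envelope plasmids, with or without inhibitor. After 48 h, fresh 293T cells infected with vector. IC50 for suppression of luciferase transduction taken from dose-response curve.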

[2] = target: Protease (Human immunodeficiency virus 1) (UniProt Q9YQ12); test: Inhibition of recombinant HIV1 protease at 1 nM using H-Lys-Ala-Arg-Val-Tyr-Phe(p-NO2)-Glu-Ala-Nle-NH2 as substrate preincubated for 5 mins followed by substrate addition measured after 3 hrs by fluorescence-based assay
Method in brief: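 Recombinant HIV-1 protease (40 ng/mL stock in pH 5.0 acetate/EDTA/NaCl/2-mercaptoethanol/NP-40/glycerol) mixed with inhibitor (10 nM solution in DMSO) in 200 mM MES-NaOH pH 5.5 with 2 mM DTT, 2 mM EDTA and 1 M NaCl. Preincubated 5 min at 37 °C, then 1.0 mM substrate solution added and incubated 3 h at 37 °C. Stopped with 1 N HCl. The Lys-Ala-Arg-Val-Tyr-OH product was quantified by RP-HPLC with fluorescence (Ex 275, Em 305 nm). Single determination.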

[3] = test system: Human immunodeficiency virus 1; test: Antiviral activity against wild-type HIV1 pNL4-3 infected in human MT4 cells assessed as inhibition of virus-induced cytopathic effect after 5 days in absence of human serum by MTT assay; type: functional, organism-based; settings: Human immunodeficiency virus 1, pNL4-3, MT4, 120 h
Method in brief: (§1)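 MT-4 cells inoculated with HIV-1 pNL4-3, then given an equal volume of compound at several concentrations in 1% DMSO solution with 10% FBS. Incubated 5 days at 37 °C in CO2, in triplicate. MTT read by optical density, percent reduction of cytopathic effect calculated, and EC50 fitted to the median-effect equation. Values averaged over n = 3; the 50% human serum condition was run alongside.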

[4] = test system: Human immunodeficiency virus 1; test: Antiviral activity against wild-type HIV1 pNL4-3 infected in human MT4 cells assessed as inhibition of virus-induced cytopathic effect after 5 days in presence of 50 % of human serum by MTT assay; type: functional, organism-based; settings: Human immunodeficiency virus 1, pNL4-3, MT4, 120 h; method in brief: as §1
[5] = test system: Human immunodeficiency virus 1; test: Ratio of EC50 for wild-type HIV1 pNL4-3 infected in human MT4 in presence of 50% of human serum to EC50 for wild-type HIV-1 pNL4-3 infected in human MT4 in absence of human serum; type: functional
Method in brief: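 Serum binding effect calculated as the pNL4-3 EC50 in 50% human serum divided by the EC50 in 0% serum, using MT-4 cytopathic-effect MTT assays run for 5 days at 37 °C.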

[6] = Ratio of EC50 for inhibition of protease L10F/V32I/M46I/I47V/Q58E/I84V mutant in HIV1 A17 infected in human MT4 cells to EC50 for wild-type HIV-1 pNL4-3 infected in human MT4 cells; type: functional, Human immunodeficiency virus 1
Method in brief: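 Ratio of EC50 values from MT-4 cytopathic-effect MTT assays (5 days, 37 °C, triplicate, median-effect fit). Numerator is LPV-resistant strain A1711, denominator is wild-type HIV-1 pNL4-3.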

[7] = Cytotoxicity against human MT4 cells after 5 days by MTT assay; type: cell-based; settings: read-out: TD50
Method in brief: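 Uninfected MT-4 cells given compound at several concentrations in 1% DMSO solution with 10% FBS. Incubated 5 days at 37 °C in CO2, in triplicate. Viability read by MTT optical density, with TD50 taken as the cytotoxic measure.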

[8] = Ratio of EC50 for DRV-resistant protease V32I/L33F/I54M/V82I mutant in HIV1 transfected in 293T cells to EC50 for wild-type HIV-1 pNL4-3 infected in CMVdeltaR8.91 transfected 293T cells; type: functional, Human immunodeficiency virus 1
Method in brief: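 Ratio of IC50 values from the 293T luciferase reporter lentiviral vector assay. Numerator is vector carrying DRV-resistant protease (V32I/L33F/I54M/I84V or V32I/L33F/I54M/V82I), denominator is wild-type pNL4-3-based vector.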

[9] = Ratio of EC50 for DRV-resistant protease V32I/L33F/I54M/I84V mutant in HIV1 transfected in 293T cells to EC50 for wild-type HIV-1 pNL4-3 infected in CMVdeltaR8.91 transfected 293T cells; type: functional, Human immunodeficiency virus 1

Structure (SMILES): COc1cccc2cc(C(=O)N[C@H](C(=O)N[C@@H](Cc3ccccc3)[C@H](O)C(=O)N3CSC(C)(C)[C@H]3C(=O)NCc3c(C)cccc3C)[C@H]3CCOC3)oc12
- EC50 [1]: 1.71 nM
- inhibition [2]: 97%
- EC50 [3]: < 3 nM
- EC50 [4]: 80 nM
- Ratio EC50 [5]: >27
- Ratio EC50 [6]: >8
- CC50 at 120 h [7]: 11000 nM
- Ratio EC50 [8]: 0.2
- Ratio EC50 [9]: 0.7
